Results on 32 compounds are retold here after ChEMBL document CHEMBL4229344 (Eur J Med Chem, 2018).

The target in series [1] is Mast/stem cell growth factor receptor Kit (Homo sapiens, UniProt P10721). Description: Inhibition of TEL-fused c-KIT (unknown origin) expressed in mouse BA/F3 cells assessed as growth inhibition after 72 hrs by CellTiter-Glo or CCK-8 assay. The format is cell-based. The essentials: (§1)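 Parental BaF3 or IL-3-independent TEL-kinase BaF3 lines, made by retroviral infection and puromycin selection, grown in RPMI 1640 with 10% FBS. Cells seeded at 1–3 × 10^4 cells/mL with serial compound concentrations for 72 h. Viability read by CellTiter-Glo luminescence or CCK-8 absorbance at 450/655 nm and normalised to DMSO. GI50 obtained by triplicate testing with linear regression. Selectivity is the ratio of the two GI50 values.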
Background: ATP-based viability assays read luminescence as a measure of living cells.

The target of series [2] is Platelet-derived growth factor receptor beta (Homo sapiens, UniProt P09619). Description: Inhibition of TEL-fused PDGFRbeta (unknown origin) expressed in mouse BA/F3 cells assessed as growth inhibition after 72 hrs by CellTiter-Glo or CCK-8 assay. It is filed as cell-based. The essentials: as §1
Series [3] in a line: Cytotoxicity against mouse BA/F3 cells after 72 hrs by CellTiter-Glo or CCK-8 assay. The format is cell-based, BaF3. The essentials: as §1
The target in series [4] is Platelet-derived growth factor receptor alpha (Homo sapiens, UniProt P16234).
Series [5] deals with Vascular endothelial growth factor receptor 2 (Homo sapiens) (UniProt P35968).
The species entered for a further series is Homo sapiens. In words: Selectivity index, ratio of GI50 for TEL-fused PDGFRbeta (unknown origin) expressed in mouse BA/F3 cells to GI50 for TEL-fused PDGFRalpha (unknown origin) expressed in mouse BA/F3 cells. The format is cell-based. The essentials:
as §1

The structures appear in SMILES notation.

Sequence of Platelet-derived growth factor receptor beta (P09619 whole entry, the tested form may be a part): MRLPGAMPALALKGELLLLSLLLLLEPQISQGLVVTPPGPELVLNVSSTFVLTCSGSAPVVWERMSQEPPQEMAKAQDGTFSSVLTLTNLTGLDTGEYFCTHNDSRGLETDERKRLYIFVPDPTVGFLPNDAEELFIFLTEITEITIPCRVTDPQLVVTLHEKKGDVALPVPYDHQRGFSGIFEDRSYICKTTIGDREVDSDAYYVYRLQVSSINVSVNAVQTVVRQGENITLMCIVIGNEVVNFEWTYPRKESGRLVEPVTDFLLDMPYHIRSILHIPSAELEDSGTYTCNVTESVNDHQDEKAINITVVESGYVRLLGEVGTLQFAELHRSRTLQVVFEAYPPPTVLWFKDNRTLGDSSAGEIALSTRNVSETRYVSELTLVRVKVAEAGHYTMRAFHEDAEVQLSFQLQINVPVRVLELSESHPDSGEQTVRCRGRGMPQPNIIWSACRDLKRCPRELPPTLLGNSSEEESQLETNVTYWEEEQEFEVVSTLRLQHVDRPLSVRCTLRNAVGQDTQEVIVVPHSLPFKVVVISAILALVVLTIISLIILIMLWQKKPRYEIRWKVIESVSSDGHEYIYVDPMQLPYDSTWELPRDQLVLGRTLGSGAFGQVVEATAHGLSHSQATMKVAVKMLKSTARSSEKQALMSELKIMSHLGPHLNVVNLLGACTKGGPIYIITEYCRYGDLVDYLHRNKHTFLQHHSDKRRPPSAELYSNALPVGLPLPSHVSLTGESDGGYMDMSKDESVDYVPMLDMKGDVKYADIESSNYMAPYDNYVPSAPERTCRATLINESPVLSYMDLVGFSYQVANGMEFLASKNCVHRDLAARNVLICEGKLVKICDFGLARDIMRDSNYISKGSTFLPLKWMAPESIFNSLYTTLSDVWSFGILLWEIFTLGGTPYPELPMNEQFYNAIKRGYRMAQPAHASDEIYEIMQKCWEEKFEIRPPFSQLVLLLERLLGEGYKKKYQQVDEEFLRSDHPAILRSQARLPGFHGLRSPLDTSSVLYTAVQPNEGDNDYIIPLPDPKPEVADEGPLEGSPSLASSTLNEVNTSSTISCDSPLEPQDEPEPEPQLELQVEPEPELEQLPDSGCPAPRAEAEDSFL
Sequence of Mast/stem cell growth factor receptor Kit (P10721 whole entry, the tested form may be a part): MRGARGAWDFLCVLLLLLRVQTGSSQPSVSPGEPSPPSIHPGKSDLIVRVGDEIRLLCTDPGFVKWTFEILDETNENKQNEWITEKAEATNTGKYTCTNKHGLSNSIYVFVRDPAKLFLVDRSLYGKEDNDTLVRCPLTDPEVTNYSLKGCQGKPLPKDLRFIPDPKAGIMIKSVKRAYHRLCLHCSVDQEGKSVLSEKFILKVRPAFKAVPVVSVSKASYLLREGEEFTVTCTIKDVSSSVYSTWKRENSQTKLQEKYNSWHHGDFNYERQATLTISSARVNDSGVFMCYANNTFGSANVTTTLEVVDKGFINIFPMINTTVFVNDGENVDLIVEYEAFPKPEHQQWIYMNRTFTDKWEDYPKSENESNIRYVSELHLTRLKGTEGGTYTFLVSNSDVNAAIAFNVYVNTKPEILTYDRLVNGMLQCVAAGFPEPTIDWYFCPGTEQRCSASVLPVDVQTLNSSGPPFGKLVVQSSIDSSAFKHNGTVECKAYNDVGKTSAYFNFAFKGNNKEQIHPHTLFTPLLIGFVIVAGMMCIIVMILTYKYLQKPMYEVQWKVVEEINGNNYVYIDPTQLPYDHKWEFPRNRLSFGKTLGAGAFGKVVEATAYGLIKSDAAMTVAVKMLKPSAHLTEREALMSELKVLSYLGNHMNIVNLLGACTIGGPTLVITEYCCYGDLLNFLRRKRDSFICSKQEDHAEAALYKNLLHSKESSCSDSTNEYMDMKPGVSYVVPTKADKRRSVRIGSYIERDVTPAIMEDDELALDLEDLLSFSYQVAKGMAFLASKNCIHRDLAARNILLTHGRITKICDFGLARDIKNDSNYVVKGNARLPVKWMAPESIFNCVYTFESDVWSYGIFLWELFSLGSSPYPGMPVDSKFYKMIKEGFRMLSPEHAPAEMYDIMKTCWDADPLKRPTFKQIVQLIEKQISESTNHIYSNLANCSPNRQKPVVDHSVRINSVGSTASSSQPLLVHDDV
Sequence of Vascular endothelial growth factor receptor 2 (Homo sapiens) (P35968 whole entry, the tested form may be a part): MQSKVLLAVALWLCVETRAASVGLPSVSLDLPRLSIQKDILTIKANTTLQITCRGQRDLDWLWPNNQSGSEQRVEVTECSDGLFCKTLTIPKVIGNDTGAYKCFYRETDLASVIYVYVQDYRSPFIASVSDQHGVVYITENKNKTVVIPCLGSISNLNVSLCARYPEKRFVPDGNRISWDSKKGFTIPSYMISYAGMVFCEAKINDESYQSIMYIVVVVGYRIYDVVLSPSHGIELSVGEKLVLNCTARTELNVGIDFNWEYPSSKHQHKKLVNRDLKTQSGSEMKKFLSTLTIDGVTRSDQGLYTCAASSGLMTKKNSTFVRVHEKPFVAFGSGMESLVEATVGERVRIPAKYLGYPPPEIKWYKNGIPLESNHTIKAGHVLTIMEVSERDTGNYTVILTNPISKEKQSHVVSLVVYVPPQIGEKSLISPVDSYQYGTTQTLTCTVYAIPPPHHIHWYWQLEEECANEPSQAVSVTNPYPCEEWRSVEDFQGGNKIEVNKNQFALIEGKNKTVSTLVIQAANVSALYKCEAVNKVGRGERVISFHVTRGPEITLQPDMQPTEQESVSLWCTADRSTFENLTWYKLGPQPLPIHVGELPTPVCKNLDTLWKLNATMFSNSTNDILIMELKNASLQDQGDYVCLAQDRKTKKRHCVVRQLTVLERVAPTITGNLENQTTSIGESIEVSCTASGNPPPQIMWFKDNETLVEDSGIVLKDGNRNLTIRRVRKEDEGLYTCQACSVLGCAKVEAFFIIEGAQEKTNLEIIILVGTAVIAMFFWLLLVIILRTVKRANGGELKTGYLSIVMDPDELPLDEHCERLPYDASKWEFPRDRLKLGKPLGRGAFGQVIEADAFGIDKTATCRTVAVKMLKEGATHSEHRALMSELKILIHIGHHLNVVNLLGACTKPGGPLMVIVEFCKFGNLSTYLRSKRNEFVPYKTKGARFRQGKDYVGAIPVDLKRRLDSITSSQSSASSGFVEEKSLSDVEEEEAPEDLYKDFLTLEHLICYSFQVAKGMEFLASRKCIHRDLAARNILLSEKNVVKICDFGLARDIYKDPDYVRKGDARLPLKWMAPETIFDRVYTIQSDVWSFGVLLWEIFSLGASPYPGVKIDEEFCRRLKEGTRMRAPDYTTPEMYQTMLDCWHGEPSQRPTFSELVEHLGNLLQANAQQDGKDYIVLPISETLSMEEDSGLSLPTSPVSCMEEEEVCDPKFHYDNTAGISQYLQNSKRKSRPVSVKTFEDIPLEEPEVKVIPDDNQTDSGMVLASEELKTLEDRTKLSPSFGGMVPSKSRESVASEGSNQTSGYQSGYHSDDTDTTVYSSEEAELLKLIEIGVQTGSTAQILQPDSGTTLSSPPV
Sequence of Platelet-derived growth factor receptor alpha (P16234 whole entry): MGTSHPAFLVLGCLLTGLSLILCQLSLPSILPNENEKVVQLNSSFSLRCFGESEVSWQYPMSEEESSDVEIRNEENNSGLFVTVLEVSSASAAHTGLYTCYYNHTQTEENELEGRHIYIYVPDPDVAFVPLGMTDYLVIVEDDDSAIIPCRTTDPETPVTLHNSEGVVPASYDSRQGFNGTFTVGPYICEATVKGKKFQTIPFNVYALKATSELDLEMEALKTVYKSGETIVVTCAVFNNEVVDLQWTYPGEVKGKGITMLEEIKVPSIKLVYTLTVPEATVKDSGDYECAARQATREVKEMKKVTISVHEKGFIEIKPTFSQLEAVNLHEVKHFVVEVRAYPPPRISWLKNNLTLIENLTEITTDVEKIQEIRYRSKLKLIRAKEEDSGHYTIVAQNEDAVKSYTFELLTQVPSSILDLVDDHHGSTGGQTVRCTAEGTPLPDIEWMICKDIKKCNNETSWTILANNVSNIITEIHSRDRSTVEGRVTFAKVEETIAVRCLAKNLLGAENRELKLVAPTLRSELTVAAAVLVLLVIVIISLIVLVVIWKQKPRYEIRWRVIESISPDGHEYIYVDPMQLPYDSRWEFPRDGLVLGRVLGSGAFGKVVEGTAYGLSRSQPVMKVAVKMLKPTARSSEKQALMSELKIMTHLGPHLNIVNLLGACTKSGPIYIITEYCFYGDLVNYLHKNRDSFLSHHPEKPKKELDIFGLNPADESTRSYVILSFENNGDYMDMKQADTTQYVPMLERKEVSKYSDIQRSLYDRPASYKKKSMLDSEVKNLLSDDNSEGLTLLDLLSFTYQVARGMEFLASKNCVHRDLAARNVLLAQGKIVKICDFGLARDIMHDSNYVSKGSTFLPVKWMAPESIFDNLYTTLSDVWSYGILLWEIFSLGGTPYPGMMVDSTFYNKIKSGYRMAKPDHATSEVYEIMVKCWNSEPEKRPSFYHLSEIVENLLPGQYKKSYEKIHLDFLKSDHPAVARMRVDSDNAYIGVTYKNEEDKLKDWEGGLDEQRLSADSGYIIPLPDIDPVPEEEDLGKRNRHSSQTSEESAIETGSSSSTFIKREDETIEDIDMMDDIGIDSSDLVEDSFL

As to `Cc1ccc(NC(=O)c2ccc(CN(CCO)C(=O)CN(C)C)cc2)cc1Nc1nccc(-c2cccnc2)n1`, the GI50 is above 10000 nM in series [1], 3880 nM in series [2], 363 nM in series [4] and above 10000 nM in series [5]. Also, the GI50 at 72 h in series [3] is above 10000 nM.

On to `Cc1ccc(NC(=O)c2ccc(CN(CCN(C)C)C(=O)C(C)C)cc2)cc1Nc1nccc(-c2cccnc2)n1`, for which the GI50 is 6110 nM in series [1], 123 nM in series [2], 39 nM in series [4] and 8640 nM in series [5]. In series [3], the GI50 at 72 h is above 10000 nM.

Regarding `C=CC(=O)Nc1cccc(C(=O)Nc2ccc(C)c(Nc3nccc(-c4cccnc4)n3)c2)c1`, the GI50 in series [1] came out at 1530 nM; in series [2] it was 173 nM; in series [4], 8 nM; in series [5], 1570 nM. The compound also yielded a GI50 at 72 h in series [3] of 2480 nM.

Consider `CCN(CC)CCN(Cc1ccc(C(=O)Nc2ccc(C)c(Nc3nccc(-c4cccnc4)n3)c2)cc1)C(=O)c1cccnc1`, for which the GI50 in series [1] was above 10000 nM; in series [2] it was 699 nM; in series [4], 33 nM; in series [5], above 10000 nM. The GI50 at 72 h in series [3] was above 10000 nM.

Regarding `C/C=C/C(=O)N(CCN(C)C)Cc1ccc(C(=O)Nc2ccc(C)c(Nc3nccc(-c4cccnc4)n3)c2)cc1`, the GI50 in series [1] is above 10000 nM; in series [2] it was 219 nM; in series [4], 54 nM; in series [5], 8540 nM. In series [3], this compound had a GI50 at 72 h above 10000 nM.

As to `Cc1ccc(NC(=O)c2ccc(CN(CCN(C)C)C(=O)c3cccs3)cc2)cc1Nc1nccc(-c2cccnc2)n1`, the GI50 in series [1] is above 10000 nM; in series [2], 207 nM; in series [4] it was 56 nM; in series [5], above 10000 nM. This compound also gave a GI50 at 72 h in series [3] above 10000 nM.

On to `CCC(=O)Nc1cc(C(=O)Nc2ccc(C)c(Nc3nccc(-c4cccnc4)n3)c2)cc(C(F)(F)F)c1`, for which the GI50 in series [1] was 104 nM; in series [2], 231 nM; in series [4] it was 39 nM; in series [5], above 10000 nM. For the same compound, the GI50 at 72 h in series [3] was above 10000 nM.

Regarding `C=CC(=O)Nc1cc(C(=O)Nc2ccc(C)c(Nc3nccc(-c4cccnc4)n3)c2)cc(C(F)(F)F)c1`, the GI50 in series [1] is 250 nM; in series [2] it was 98 nM; in series [4] it was 13 nM; in series [5] it was 3340 nM. This compound also registered a GI50 at 72 h in series [3] of 5460 nM.

For the compound `C=CC(=O)N(CCN(CC)CC)Cc1ccc(C(=O)Nc2ccc(C)c(Nc3nccc(-c4cccnc4)n3)c2)cc1`, the GI50 in series [1] worked out at 5140 nM; in series [2] it was 1100 nM; in series [4], 344 nM; in series [5] it was 4550 nM. This compound also displayed a GI50 at 72 h in series [3] of 5450 nM.

Take `C=CC(=O)NCc1cccc(C(=O)Nc2ccc(C)c(Nc3nccc(-c4cccnc4)n3)c2)c1`: the GI50 in series [1] was 4750 nM; in series [2], 244 nM; in series [4], 160 nM; in series [5], above 10000 nM. The GI50 at 72 h in series [3] was above 10000 nM.

In the case of `Cc1ccc(NC(=O)c2ccc(CN(CCN(C)C)C(=O)CN(C)C)cc2)cc1Nc1nccc(-c2cccnc2)n1`, the GI50 was above 10000 nM in series [1], 9200 nM in series [2], 120 nM in series [4] and above 10000 nM in series [5]. For the same compound, the GI50 at 72 h in series [3] is above 10000 nM.

Regarding `Cc1ccc(NC(=O)c2ccc(CN(CCO)C(=O)c3cccnc3)cc2)cc1Nc1nccc(-c2cccnc2)n1`, the GI50 in series [1] was above 10000 nM; in series [2] it was 3020 nM; in series [4], 353 nM; in series [5], above 10000 nM. The compound also showed a GI50 at 72 h in series [3] above 10000 nM.

As for `C=CC(=O)NCc1ccc(C(=O)Nc2ccc(C)c(Nc3nccc(-c4cccnc4)n3)c2)cc1`, the GI50 in series [1] is above 10000 nM; in series [2], 155 nM. The GI50 at 72 h in series [3] is above 10000 nM.

As for `Cc1ccc(C(=O)N(CCN(C)C)Cc2ccc(C(=O)Nc3ccc(C)c(Nc4nccc(-c5cccnc5)n4)c3)cc2)cc1`, the GI50 in series [1] is above 10000 nM; in series [2], 240 nM; in series [4], 100 nM; in series [5], above 10000 nM. This compound displayed a GI50 at 72 h in series [3] above 10000 nM.

Consider `Cc1ccc(NC(=O)c2ccc(CN(CCN3CCCC3)C(=O)c3cccnc3)cc2)cc1Nc1nccc(-c2cccnc2)n1`, for which the GI50 in series [1] is above 10000 nM; in series [2], 934 nM; in series [4], 39 nM; in series [5] it was above 10000 nM. The GI50 at 72 h in series [3] is above 10000 nM.

In the case of `Cc1ccc(NC(=O)c2ccc(NC(=O)c3cccnc3)cc2)cc1Nc1nccc(-c2cccnc2)n1`, the GI50 in series [1] is 426 nM; in series [2] it was 583 nM; in series [4], 13 nM; in series [5], 882 nM. The 50% growth inhibitory concentration (GI50) at 72 h in series [3] was 1700 nM.

Consider `CCC(=O)NCc1ccc(C(=O)Nc2ccc(C)c(Nc3nccc(-c4cccnc4)n3)c2)cc1`, for which the GI50 in series [1] was 6220 nM; in series [2], 201 nM; in series [4] it was 14 nM; in series [5] it was above 10000 nM. For the same compound, the GI50 at 72 h in series [3] was above 10000 nM.

On to `C=CC(=O)Nc1ccc(C(=O)Nc2ccc(C)c(Nc3nccc(-c4cccnc4)n3)c2)cc1`, for which the results for the GI50 in series [1], in series [2] and in series [5] were 2940 nM, 757 nM and 2030 nM, respectively. Also, in series [3], the GI50 at 72 h came to 5600 nM.

With `CCC(=O)Nc1ccc(C(=O)Nc2ccc(C)c(Nc3nccc(-c4cccnc4)n3)c2)cc1`, the GI50 in series [1] stood at 4940 nM; in series [2] it was 888 nM; in series [4], 12 nM; in series [5], 6270 nM. Further, the GI50 at 72 h in series [3] was above 10000 nM.

In the case of `C=CC(=O)N(CCC(C)C)Cc1ccc(C(=O)Nc2ccc(C)c(Nc3nccc(-c4cccnc4)n3)c2)cc1`, the GI50 was determined as 3940 nM in series [1], 230 nM in series [2], 19 nM in series [4] and 5740 nM in series [5]. The compound further yielded a GI50 at 72 h in series [3] of 5620 nM.

Consider `Cc1ccc(NC(=O)c2ccc(CNC(=O)c3cccnc3)c(C(F)(F)F)c2)cc1Nc1nccc(-c2cccnc2)n1`, for which the GI50 stood at 66 nM in series [1], 82 nM in series [2], 5 nM in series [4] and 3410 nM in series [5]. In series [3], this compound had a GI50 at 72 h of 8330 nM.

Consider `C=CS(=O)(=O)NCc1ccc(C(=O)Nc2ccc(C)c(Nc3nccc(-c4cccnc4)n3)c2)cc1`, for which the GI50 in series [1] stood at 580 nM; in series [2] it was 48 nM; in series [4], 13 nM; in series [5] it was 1560 nM. In addition, the GI50 at 72 h in series [3] stood at 7710 nM.

In the case of `CCC(=O)N(CCN(C)C)Cc1ccc(C(=O)Nc2ccc(C)c(Nc3nccc(-c4cccnc4)n3)c2)cc1`, the GI50 in series [1] was above 10000 nM; in series [2], 504 nM; in series [4], 36 nM; in series [5], above 10000 nM. Besides, the concentration for 50% growth inhibition (GI50) at 72 h in series [3] is above 10000 nM. Further, the RatioGI50 in the series listed under Homo sapiens is 14.

Turning to `C=CC(=O)NCc1ccc(C(=O)Nc2ccc(C)c(Nc3nccc(-c4cccnc4)n3)c2)cc1C(F)(F)F`, the GI50 in series [1] is 300 nM; in series [2], 161 nM; in series [4], 59 nM; in series [5], above 10000 nM. Moreover, in series [3], the GI50 at 72 h was above 10000 nM.

Turning to `CCC(=O)NCc1cccc(C(=O)Nc2ccc(C)c(Nc3nccc(-c4cccnc4)n3)c2)c1`, the GI50 was determined as 2920 nM in series [1], 221 nM in series [2], 15 nM in series [4] and 3220 nM in series [5]. For the same compound, the concentration for 50% growth inhibition (GI50) at 72 h in series [3] worked out at 4750 nM.

With `Cc1ccc(NC(=O)c2ccc(CN(CCN(C)C)C(=O)C3CC3)cc2)cc1Nc1nccc(-c2cccnc2)n1`, the GI50 was above 10000 nM in series [1], 437 nM in series [2], 112 nM in series [4] and above 10000 nM in series [5]. This compound showed a GI50 at 72 h in series [3] above 10000 nM.

Regarding `Cc1ccc(NC(=O)c2ccc(CN(CCN(C)C)C(=O)c3ccno3)cc2)cc1Nc1nccc(-c2cccnc2)n1`, the GI50 in series [1] was above 10000 nM; in series [2] it was 787 nM; in series [4], 166 nM; in series [5] it was above 10000 nM. In series [3], this compound displayed a GI50 at 72 h above 10000 nM.

For the compound `Cc1ccc(NC(=O)c2ccc(CNCCN(C)C)cc2)cc1Nc1nccc(-c2cccnc2)n1`, the GI50 is 5000 nM in series [1], 125 nM in series [2], 24 nM in series [4] and 4880 nM in series [5]. The compound also showed a GI50 at 72 h in series [3] above 10000 nM.

Regarding `C=CC(=O)N(CCN(C)C)Cc1ccc(C(=O)Nc2ccc(C)c(Nc3nccc(-c4cccnc4)n3)c2)cc1`, the GI50 is above 10000 nM in series [1], 350 nM in series [2], 11 nM in series [4] and above 10000 nM in series [5]. The GI50 at 72 h in series [3] is above 10000 nM. Further, in the series filed under Homo sapiens, the RatioGI50 was above 30.

Take `Cc1ccc(NC(=O)c2ccc(CN(CCN(C)C)C(=O)C(C)(C)C)cc2)cc1Nc1nccc(-c2cccnc2)n1`: the GI50 in series [1] worked out at 2530 nM; in series [2], 61 nM; in series [4] it was 17 nM; in series [5] it was 5480 nM. In series [3], this compound returned a GI50 at 72 h above 10000 nM.

For `Cc1ccc(NC(=O)c2ccc(CNC(=O)c3cccnc3)cc2)cc1Nc1nccc(-c2cccnc2)n1`, the 50% growth inhibitory concentration (GI50) worked out at 216 nM in series [1], 341 nM in series [2], 14 nM in series [4] and 348 nM in series [5]. This compound yielded a GI50 at 72 h in series [3] of 1120 nM.

As for `CCCC(=O)N(CCN(C)C)Cc1ccc(C(=O)Nc2ccc(C)c(Nc3nccc(-c4cccnc4)n3)c2)cc1`, the 50% growth inhibitory concentration (GI50) in series [1] was 5750 nM; in series [2], 90 nM; in series [4], 25 nM; in series [5], 4760 nM. Further, the GI50 at 72 h in series [3] is above 10000 nM.

A word on the GI50: it is the concentration at which growth is held to half of that of the control.
